Usually EC50 stands for the concentration needed to bring the measured effect to its halfway point. In general, CC50 refers to the concentration at which the toxic effect on the cells reaches its halfway point.

The subject of data set [1] is Hepatitis C virus. In words: Antiviral activity against HCV J6/JFH/JC1 infected in human Huh7.5 cells assessed as reduction in viral RNA levels incubated for 72 hrs by qRT-PCR analysis. It is filed as functional, organism-based, Hepacivirus hominis. As to conditions: J6/JFH/JC1, Huh7.5, 72 h. The gist of the method: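 Huh7.5 cells seeded 24 h, then infected with wild-type (or mutant) HCV with compound added at the same time. Incubated 72 h. Intracellular HCV RNA measured by qRT-PCR, 2^-ΔCt method, normalized to GAPDH. Eight-step 1:5 serial dilutions in triplicate; EC50 by Reed & Muench; three independent experiments.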
A general note: Quantitative PCR measures a nucleic acid by following its amplification.

Data set [2] can be described thus: Cytotoxicity in human Huh7.5 cells assessed as reduction in cell viability incubated for 96 hrs by MTT assay. It is filed as cell-based. The gist of the method:
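Huh7.5 cells seeded 24 h before compound addition. Viability read by MTT at 96 h. Eight-step 1:5 serial dilutions in triplicate; CC50 by Reed & Muench; three independent experiments.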
In general terms: Tetrazolium assays rely on reduction of a dye to a coloured formazan, in cell work by metabolically active cells.

Data set [3] is described as follows: Selectivity index, ratio of CC50 for cytotoxicity in human Huh7.5 cells assessed as reduction in cell viability incubated for 96 hrs by MTT assay to EC50 for antiviral activity against HCV J6/JFH/JC1 infected in human Huh7.5 cells incubated for 72 hrs by In-Cell Western assay. It is filed as toxicity, cell-based. As to conditions: read-out: Ratio CC50/EC50. An outline of the steps: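 HCVcc (MOI=0.1) infected Huh7.5 cells co-treated with eight-step 1:5 serial dilutions, triplicate wells. After 72 h, fixed, permeabilized, and stained for HCV Core and GAPDH with IR-dye secondaries. Core normalized to GAPDH. CC50 came from MTT at 96 h in uninfected Huh7.5 cells. EC50/CC50 were derived by Reed & Muench, mean ± SD of three independent experiments.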

In data set [4] the test system is Hepatitis C virus. The data set can be described thus: Antiviral activity against HCV J6/JFH/JC1 infected in human Huh7.5 cells incubated for 72 hrs by In-Cell Western assay. It is filed as functional, organism-based, Hepacivirus hominis. As to conditions: J6/JFH/JC1, Huh7.5, 72 h. The gist of the method:
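Huh7.5 cells infected with HCVcc (MOI 0.1) and treated with compound at the same time for 72 h. Cells fixed with PFA, permeabilized, then stained for HCV Core and GAPDH with IR-dye secondaries. Core signal normalized to GAPDH. Eight-step 1:5 dilutions in triplicate; EC50 by Reed & Muench; mean of three experiments.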

Consider `Cc1ccc(NCc2cc(N3CCNCC3)ccc2C#N)cc1`, for which, in data set [1], the EC50 turned out to be 1.68 µM. Moreover, the CC50 at 96 h in data set [2] was determined as 18.8 µM.

`Cc1ccc(NCc2cc(N3CCOCC3)ccc2C#N)cc1`: the EC50 in data set [1] is more than 66.7 µM. The CC50 at 96 h in data set [2] came to 133 µM.

Take `COc1ccc(NCc2cc(N3CCN(C)CC3)ccc2C#N)cc1`: in data set [1], the EC50 turned out to be 2.14 µM. Moreover, in data set [2], the CC50 at 96 h was 48.2 µM.

With `CN1CCN(c2ccc(C#N)c(CNc3ccc(Cl)cc3)c2)CC1`, the EC50 in data set [1] stood at 0.42 µM. Further, the CC50 at 96 h in data set [2] turned out to be 18.3 µM.

For `Cc1ccc(NCc2cc(N3CCCCC3)ccc2C#N)cc1`, the EC50 in data set [1] was more than 7.41 µM. In addition, in data set [2], the CC50 at 96 h came out at 11.4 µM.

On to `N#Cc1ccc(NCc2ccccn2)cc1CN1CCN(c2ccc(Cl)cc2)CC1`, for which the CC50 at 96 h in data set [2] is more than 200 µM. The selectivity ratio in data set [3] was more than 14. For the same compound, in data set [4], the EC50 was found to be 13.7 µM.

`CC(C)CCNc1ccc(C#N)c(CN2CCN(c3ccc(Cl)cc3)CC2)c1`: the CC50 at 96 h in data set [2] was more than 200 µM. For the same compound, the selectivity ratio in data set [3] was more than 1. For the same compound, in data set [4], a half-maximal response (EC50) required 119 µM.

In the case of `CN(C)CCN(C)c1ccc(C#N)c(CN2CCN(c3ccc(Cl)cc3[N+](=O)[O-])CC2)c1`, in data set [2], the CC50 at 96 h stood at 12.5 µM. Further, in data set [3], the selectivity ratio worked out at 57. In data set [4], this compound yielded an EC50 of 0.217 µM.

On to `CNCCN(C)c1ccc(C#N)c(CN2CCN(c3ccc(Cl)cc3)CC2)c1`, for which, in data set [2], the CC50 at 96 h was 15.8 µM. In data set [3], the selectivity ratio came out at 54. The same compound displayed an EC50 in data set [4] of 0.289 µM.

As for `CN(C)CCN(C)c1ccc(C(N)=O)c(CN2CCN(c3ccc(Cl)cc3)CC2)c1`, in data set [2], the CC50 at 96 h came to 15.5 µM. In addition, the selectivity ratio in data set [3] was found to be 13. In data set [4], this compound returned an EC50 of 1.16 µM.

As to `CN(C)CCN(C)c1ccc(C#N)c(CN2CCN(c3ccc(C#N)cc3)CC2)c1`, the CC50 at 96 h in data set [2] turned out to be 9.05 µM. Also, the selectivity ratio in data set [3] is 4. In data set [4], this compound registered an EC50 of 1.87 µM.

As to `CN(C)CCN(C)c1ccc(C#N)c(CN2CCN(Cc3ccc(Cl)cc3)CC2)c1`, the CC50 at 96 h in data set [2] was 15.6 µM. For the same compound, in data set [3], the selectivity ratio turned out to be 14. In data set [4], this compound had an EC50 of 1.05 µM.

Turning to `Cc1ccc(N(C)Cc2cc(N3CCN(C)CC3)ccc2C#N)cc1`, the EC50 in data set [1] came out at 0.89 µM. Moreover, in data set [2], the CC50 at 96 h was 82 µM.

Take `CN(C)CCN(C)c1cccc(CN2CCN(c3ccc(Cl)cc3)CC2)c1`: the CC50 at 96 h in data set [2] was 13.6 µM. In addition, the selectivity ratio in data set [3] was 14. The response in data set [4] was half-maximal at 0.936 µM (EC50).

Regarding `CN(C)CCN(C)c1ccc(C#N)c(CN2CCN(c3ccncc3)CC2)c1`, the CC50 at 96 h in data set [2] is 44.7 µM. In addition, the selectivity ratio in data set [3] is 16. The compound further came in with an EC50 in data set [4] of 2.74 µM.

Turning to `CN(C)CCN(C)c1ccc(C#N)c(CN2CCN(c3ccc(Cl)cc3Cl)CC2)c1`, the CC50 at 96 h in data set [2] was 9.85 µM. The selectivity ratio in data set [3] was determined as 59. The compound further yielded an EC50 in data set [4] of 0.166 µM.

As to `COc1ccc(N2CCN(Cc3cc(N(C)CCN(C)C)ccc3C#N)CC2)cc1`, in data set [2], the CC50 at 96 h was determined as 45.5 µM. The selectivity ratio in data set [3] is 31. Besides, the EC50 in data set [4] was determined as 1.44 µM.

In the case of `CN(C)CCN(C)c1ccc(C#N)c(CN2CCN(c3ccc(N)cc3)CC2)c1`, the CC50 at 96 h in data set [2] stood at 55.2 µM. Moreover, in data set [3], the selectivity ratio turned out to be 8. In addition, the EC50 in data set [4] was found to be 6.43 µM.

With `Cc1ccc(N2CCN(Cc3cc(N(C)CCN(C)C)ccc3C#N)CC2)cc1`, the CC50 at 96 h in data set [2] is 36.2 µM. Moreover, in data set [3], the selectivity ratio stood at 90. The compound further yielded an EC50 in data set [4] of 0.399 µM.

For the compound `N#Cc1ccc(N2CCNCC2)cc1CN1CCN(c2ccc(Cl)cc2)CC1`, the CC50 at 96 h in data set [2] came out at 13.7 µM. In data set [3], the selectivity ratio turned out to be 20. This compound also displayed an EC50 in data set [4] of 0.657 µM.

The values above are taken from ChEMBL document CHEMBL4613269, “2-((4-Arylpiperazin-1-yl)methyl)benzonitrile Derivatives as Orally Available Inhibitors of Hepatitis C Virus with a Novel Mechanism of Action” (J Med Chem, 2020).
